Data as given in ChEMBL document CHEMBL1123399, “Cardiotonic agents. 3. Synthesis and biological activity of novel 6-(substituted 1H-imidazol-4(5)-yl)-3(2H)-pyridazinones” (J Med Chem, 1986).
Several values for one entry are separate records, joined by “and”; a condition that tells them apart may be missing. Identical values can stand only once.

Legend:
Canis familiaris [1] = experiment: Percent change in heart rate in anesthetized dogs at a 0.01 mg/kg; format: functional, Canis lupus familiaris
Method in brief: (§1)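 Acutely instrumented anesthetized dogs, 30 min control period. Drug in saline or dilute HCl/NaOH diluted with saline, given i.v. cumulatively, 0.1 ml/kg over 1 min. Half-log doses 0.01–1.0 mg/kg, 10-30 min between doses. One compound per dog. Heart rate, aortic pressure and LV dP/dtmax recorded as change from preceding baseline. Values are means of two experiments.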

Canis familiaris [2] = experiment: Percent change in heart rate in anesthetized dogs at 0.03 mg/kg; format: functional, Canis lupus familiaris; method in brief: as §1
Canis familiaris [3] = experiment: Percent change in heart rate in anesthetized dogs at 0.1 mg/kg; format: functional, Canis lupus familiaris; method in brief: as §1
Canis familiaris [4] = experiment: Percent change in heart rate in anesthetized dogs at 0.31 mg/kg; format: functional, Canis lupus familiaris; method in brief: as §1
Canis familiaris [5] = experiment: Percent change in heart rate in anesthetized dogs at 1 mg/kg; format: functional, Canis lupus familiaris; method in brief: as §1
Canis familiaris [6] = experiment: Percent change in blood pressure in anesthetized dogs at 0.01 mg/kg; format: functional, Canis lupus familiaris; method in brief: as §1
Canis familiaris [7] = experiment: Percent change in blood pressure in anesthetized dogs at 0.03 mg/kg; format: functional, Canis lupus familiaris; method in brief: as §1
Canis familiaris [8] = experiment: Percent change in blood pressure in anesthetized dogs at 0.1 mg/kg; format: functional, Canis lupus familiaris; method in brief: as §1
Canis familiaris [9] = experiment: Percent change in blood pressure in anesthetized dogs at 0.31 mg/kg; format: functional, Canis lupus familiaris; method in brief: as §1
Canis familiaris [10] = experiment: Percent change in blood pressure in anesthetized dogs at 1 mg/kg; format: functional, Canis lupus familiaris; method in brief: as §1
Canis familiaris [11] = experiment: Percent change in dP/dtmax (contractility) in anesthetized dogs at 1 mg/kg; format: functional, Canis lupus familiaris; method in brief: as §1
[12] = target: Phosphodiesterase 3 (Cavia porcellus); experiment: Inhibition of guinea pig phosphodiesterase type III
Canis familiaris [13] = experiment: Percent change in dP/dtmax was measured in anesthetized dogs at a dose of 0.01 mg/kg; format: functional, Canis lupus familiaris; method in brief: as §1
[14] = target: Phosphodiesterase 3 (Cavia porcellus); experiment: Inhibition of guinea pig phosphodiesterase type III; remark: listed apart in the source
Canis familiaris [15] = experiment: Percent change in heart rate in anesthetized dogs; format: functional, Canis lupus familiaris; method in brief: as §1
Canis familiaris [16] = experiment: Percent change in blood pressure in anesthetized dogs 1 mg/kg; format: functional, Canis lupus familiaris; method in brief: as §1

Cn1cc(C2=NNC(=O)CC2)nc1-c1ccccc1
Change (Canis familiaris [1]): 3.5% | Change (Canis familiaris [2]): 13% | Change (Canis familiaris [3]): 29.5% | Change (Canis familiaris [4]): 34% | Change (Canis familiaris [5]): 29.5% | Change (Canis familiaris [6]): -1.2% | Change (Canis familiaris [7]): -5% | Change (Canis familiaris [8]): -11.8% | Change (Canis familiaris [9]): -23.2% | Change (Canis familiaris [10]): -31.8% | Change (Canis familiaris [11]): 95% | IC50 [12]: 12.1 µM

Cl.O=C1CCC(c2cn(Cc3ccccc3)c(-c3ccccc3)n2)=NN1
Change (Canis familiaris [1]): 2% | Change (Canis familiaris [2]): 1.5% | Change (Canis familiaris [3]): 19% | Change (Canis familiaris [4]): 18.5% | Change (Canis familiaris [5]): 8% | Change (Canis familiaris [6]): 1% | Change (Canis familiaris [7]): -0.5% | Change (Canis familiaris [8]): 0% | Change (Canis familiaris [9]): -4.5% | Change (Canis familiaris [10]): -4.75% | Change (Canis familiaris [13]): 2.5% and 4.5% and 12.5% and 10.5% | Change (Canis familiaris [11]): 3%

Oc1ccc(-c2ccc(-c3ncc[nH]3)cc2)nn1
Change (Canis familiaris [1]): 1.5% | Change (Canis familiaris [2]): 12.5% | Change (Canis familiaris [3]): 31.5% | Change (Canis familiaris [4]): 30.5% | Change (Canis familiaris [6]): -1% | Change (Canis familiaris [7]): -2.5% | Change (Canis familiaris [8]): -26% | Change (Canis familiaris [9]): -26.5%

Cn1cc(-c2ccc(O)nn2)nc1-c1ccccc1
Change (Canis familiaris [1]): 1.5% | Change (Canis familiaris [2]): 9.5% | Change (Canis familiaris [3]): 21.5% | Change (Canis familiaris [4]): 50.5% | Change (Canis familiaris [5]): 63.5% | Change (Canis familiaris [6]): -1.5% | Change (Canis familiaris [7]): -0.25% | Change (Canis familiaris [8]): -6.5% | Change (Canis familiaris [9]): -15.75% | Change (Canis familiaris [10]): -31.25% | Change (Canis familiaris [11]): 186%

COc1ccc(-c2nc(C3=NNC(=O)CC3)cn2C)cc1OC
Change (Canis familiaris [1]): 2.5 | Change (Canis familiaris [2]): 0.5% | Change (Canis familiaris [3]): 1.5% | Change (Canis familiaris [4]): 5% | Change (Canis familiaris [5]): 8.5% | Change (Canis familiaris [6]): -1% | Change (Canis familiaris [7]): -1.25% | Change (Canis familiaris [8]): -0.25% | Change (Canis familiaris [9]): 0% | Change (Canis familiaris [10]): 1.5% | Change (Canis familiaris [13]): 2% and 2.5% and 9.5% | Change (Canis familiaris [11]): 0% | IC50 [14]: 128 µM

COc1ccc(-c2nc(-c3ccc(O)nn3)cn2C)cc1OC
Change (Canis familiaris [1]): 1.5% | Change (Canis familiaris [2]): 1% | Change (Canis familiaris [3]): -0.5% | Change (Canis familiaris [4]): -1% | Change (Canis familiaris [5]): 0.5% | Change (Canis familiaris [6]): 0% | Change (Canis familiaris [7]): 1.5% | Change (Canis familiaris [8]): 0% | Change (Canis familiaris [9]): -1% | Change (Canis familiaris [10]): -4.5% | Change (Canis familiaris [13]): 3.5% and 6% and 4.5% and 5% | Change (Canis familiaris [11]): 13% | IC50 [12]: 75 µM

O=C1CCC(c2ccc(-n3ccnc3)cc2)=NN1 [IMAZODAN]
Change (Canis familiaris [15]): 33.8% | Change (Canis familiaris [1]): 0% | Change (Canis familiaris [2]): 5.6% | Change (Canis familiaris [3]): 6.2% | Change (Canis familiaris [4]): 19.2% | Change (Canis familiaris [6]): -0.7% | Change (Canis familiaris [7]): -4.1% | Change (Canis familiaris [8]): -5.3% | Change (Canis familiaris [9]): -13.2% | Change (Canis familiaris [10]): -22.4%

Oc1ccc(-c2cn(Cc3ccccc3)c(-c3ccccc3)n2)nn1
Change (Canis familiaris [1]): 3% | Change (Canis familiaris [2]): -1% | Change (Canis familiaris [3]): -1% | Change (Canis familiaris [4]): 3% | Change (Canis familiaris [5]): 8% | Change (Canis familiaris [6]): 8.5% | Change (Canis familiaris [7]): 6.5% | Change (Canis familiaris [8]): 8% | Change (Canis familiaris [9]): 3% | Change (Canis familiaris [16]): 2% | Change (Canis familiaris [13]): 21% and 29% and 17% and 28% | Change (Canis familiaris [11]): 55%

Cn1c(C2=NNC(=O)CC2)cnc1-c1ccccc1
Change (Canis familiaris [1]): 3% | Change (Canis familiaris [2]): 3.5% | Change (Canis familiaris [3]): 4.5% | Change (Canis familiaris [4]): 5% | Change (Canis familiaris [5]): 5.5% | Change (Canis familiaris [6]): 1.75% | Change (Canis familiaris [7]): 1.75% | Change (Canis familiaris [8]): 1.5% | Change (Canis familiaris [9]): 0% | Change (Canis familiaris [10]): -2.25% | Change (Canis familiaris [13]): 7% and 10% and 11% and 16.5% | Change (Canis familiaris [11]): 30.5% | IC50 [12]: 38 µM

Cn1c(-c2ccc(O)nn2)cnc1-c1ccccc1
Change (Canis familiaris [1]): -0.5% | Change (Canis familiaris [2]): -1% | Change (Canis familiaris [3]): -1.5% | Change (Canis familiaris [4]): -3% | Change (Canis familiaris [5]): -1.5% | Change (Canis familiaris [6]): 1.5% | Change (Canis familiaris [7]): 0.75% | Change (Canis familiaris [8]): -1.75% | Change (Canis familiaris [9]): -0.25% | Change (Canis familiaris [10]): -2.5% | Change (Canis familiaris [11]): 17% | IC50 [12]: 160 µM
